Experimental data from ChEMBL document CHEMBL4765452, “Discovery of (E)-N-(4-methyl-5-(3-(2-(pyridin-2-yl)vinyl)-1H-indazol-6-yl)thiazol-2-yl)-2-(4-methylpiperazin-1-yl)acetamide (IHMT-TRK-284) as a novel orally available type II TRK kinase inhibitor capable of overcoming multiple resistant mutants” (Eur J Med Chem, 2020).

Columns and labels:
[1] = Tmax in Beagle dog at 1 mg/kg, iv; format: ADME, organism-based, Canis lupus familiaris; settings: in vivo
Method in brief: (§1)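 Single-dose PK in mice, Sprague Dawley rats and beagle dogs, given i.v. (1 mg/kg) or p.o. (10 mg/kg mice and rats; 5 mg/kg dogs). AUC0-t, T1/2, Tmax and oral bioavailability (F) derived from plasma profiles.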

[2] = target: Mast/stem cell growth factor receptor Kit (Homo sapiens, UniProt P10721); test: Inhibition of human KIT by Z-LYTE or ADP-Glo assay
Sequence of Mast/stem cell growth factor receptor Kit (P10721 whole entry): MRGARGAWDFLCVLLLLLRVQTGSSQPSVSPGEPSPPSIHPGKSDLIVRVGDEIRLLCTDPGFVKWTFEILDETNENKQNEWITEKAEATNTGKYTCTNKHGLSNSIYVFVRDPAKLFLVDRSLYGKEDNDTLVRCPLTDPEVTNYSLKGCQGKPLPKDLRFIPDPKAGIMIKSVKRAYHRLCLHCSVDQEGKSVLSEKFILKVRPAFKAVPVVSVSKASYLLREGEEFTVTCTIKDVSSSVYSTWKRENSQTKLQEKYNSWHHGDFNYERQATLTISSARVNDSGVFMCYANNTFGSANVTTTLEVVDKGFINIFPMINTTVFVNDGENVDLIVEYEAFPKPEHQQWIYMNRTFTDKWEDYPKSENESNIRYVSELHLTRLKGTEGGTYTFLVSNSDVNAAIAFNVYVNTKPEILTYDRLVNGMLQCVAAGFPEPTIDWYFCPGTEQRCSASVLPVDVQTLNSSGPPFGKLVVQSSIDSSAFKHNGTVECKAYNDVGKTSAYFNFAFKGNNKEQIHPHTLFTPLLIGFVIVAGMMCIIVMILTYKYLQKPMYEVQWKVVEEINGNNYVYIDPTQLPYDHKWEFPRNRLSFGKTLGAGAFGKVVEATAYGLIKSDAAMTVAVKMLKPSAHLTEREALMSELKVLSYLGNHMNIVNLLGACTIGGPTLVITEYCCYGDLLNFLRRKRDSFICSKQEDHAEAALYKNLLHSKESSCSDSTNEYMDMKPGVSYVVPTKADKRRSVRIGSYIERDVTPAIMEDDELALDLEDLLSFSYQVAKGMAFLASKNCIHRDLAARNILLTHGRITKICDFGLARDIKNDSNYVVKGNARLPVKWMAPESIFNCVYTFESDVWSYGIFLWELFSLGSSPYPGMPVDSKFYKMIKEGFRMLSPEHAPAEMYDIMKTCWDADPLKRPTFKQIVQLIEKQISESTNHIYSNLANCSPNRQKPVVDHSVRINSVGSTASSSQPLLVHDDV
Method in brief: (§2)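 Purified kinase proteins tested biochemically in Z'LYTE or ADP-Glo format.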

[3] = Antiproliferative activity in mouse BAF3 cells assessed as growth inhibition after 72 hrs by CCK8 assay; format: cell-based
Method in brief: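 TEL- or LMNA-fusion isogenic BaF3 lines grown in RPMI 1640 with 10% FBS and 1% penicillin/streptomycin at 37 °C, 5% CO₂; suspension cells collected by spinning at 800 rpm for 4 min before use; growth inhibition scored as GI₅₀.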

[4] = target: T1, High affinity nerve growth factor receptor (Homo sapiens, UniProt P04629); test: Inhibition of TRKA in human KM-12-LUC cells assessed as reduction in AKT phosphorylation at T308 residue after 2 hrs by Western blot analysis; format: cell-based, KM12-Luc
Method in brief: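 KM-12-LUC (TPM3-TRKA fused colon cancer cells) grown in RPMI 1640 with 10% FBS and 1% penicillin/streptomycin at 37 °C under 5% CO2. Serially diluted compound added for 2 h. Lysates western blotted for phospho-AKT (T308/S473) and phospho-ERK1/2 (T202/Y204).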
Target sequence in this assay (P04629 whole entry, the tested form may be a part): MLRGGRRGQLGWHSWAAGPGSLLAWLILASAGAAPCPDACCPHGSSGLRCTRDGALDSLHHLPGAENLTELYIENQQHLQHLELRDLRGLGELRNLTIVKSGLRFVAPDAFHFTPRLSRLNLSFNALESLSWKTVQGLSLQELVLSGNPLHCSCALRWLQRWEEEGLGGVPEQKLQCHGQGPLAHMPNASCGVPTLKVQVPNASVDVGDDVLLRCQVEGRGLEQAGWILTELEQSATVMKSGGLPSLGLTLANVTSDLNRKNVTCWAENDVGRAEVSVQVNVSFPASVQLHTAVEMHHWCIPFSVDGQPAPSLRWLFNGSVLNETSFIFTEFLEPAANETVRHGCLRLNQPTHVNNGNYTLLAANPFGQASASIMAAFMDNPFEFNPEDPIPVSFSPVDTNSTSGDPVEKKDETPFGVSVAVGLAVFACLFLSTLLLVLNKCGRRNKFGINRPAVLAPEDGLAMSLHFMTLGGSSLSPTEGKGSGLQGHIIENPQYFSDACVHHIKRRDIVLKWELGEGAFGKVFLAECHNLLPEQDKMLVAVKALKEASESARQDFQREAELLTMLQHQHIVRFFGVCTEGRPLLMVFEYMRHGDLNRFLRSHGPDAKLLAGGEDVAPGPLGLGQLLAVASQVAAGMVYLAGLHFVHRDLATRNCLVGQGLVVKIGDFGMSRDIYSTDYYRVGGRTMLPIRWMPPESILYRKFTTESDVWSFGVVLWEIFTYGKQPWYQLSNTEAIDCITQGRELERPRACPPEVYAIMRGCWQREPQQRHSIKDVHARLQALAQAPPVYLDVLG

[5] = target: T1, High affinity nerve growth factor receptor; test: Inhibition of wild type TEL fused TRKA (unknown origin) transfected in mouse BAF3 cells assessed as growth inhibition after 72 hrs by CCK8 assay; format: cell-based
Target sequence in this assay (P04629 33-796 limits assumed): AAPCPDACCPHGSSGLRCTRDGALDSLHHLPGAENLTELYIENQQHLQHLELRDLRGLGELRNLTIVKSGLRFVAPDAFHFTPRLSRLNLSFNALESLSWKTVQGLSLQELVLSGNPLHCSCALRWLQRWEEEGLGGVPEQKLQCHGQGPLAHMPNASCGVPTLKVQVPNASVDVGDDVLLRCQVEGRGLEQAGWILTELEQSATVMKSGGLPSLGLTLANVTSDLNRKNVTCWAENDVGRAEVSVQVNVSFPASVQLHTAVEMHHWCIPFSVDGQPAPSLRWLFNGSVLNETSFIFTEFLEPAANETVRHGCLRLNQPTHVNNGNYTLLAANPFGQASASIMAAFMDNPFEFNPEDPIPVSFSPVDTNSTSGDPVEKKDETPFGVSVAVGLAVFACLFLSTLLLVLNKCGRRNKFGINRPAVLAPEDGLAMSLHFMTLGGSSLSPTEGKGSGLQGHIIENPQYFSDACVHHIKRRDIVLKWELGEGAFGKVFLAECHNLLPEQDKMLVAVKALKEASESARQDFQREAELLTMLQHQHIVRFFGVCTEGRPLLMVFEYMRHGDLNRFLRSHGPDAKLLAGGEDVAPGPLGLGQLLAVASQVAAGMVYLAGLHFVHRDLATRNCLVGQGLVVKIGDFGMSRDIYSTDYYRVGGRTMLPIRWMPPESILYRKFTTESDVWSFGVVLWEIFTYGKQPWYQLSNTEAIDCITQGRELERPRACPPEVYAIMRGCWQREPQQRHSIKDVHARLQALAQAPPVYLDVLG

[6] = target: T2, BDNF/NT-3 growth factors receptor (Homo sapiens, UniProt Q16620); test: Inhibition of human TRKB by Z-LYTE or ADP-Glo assay; method in brief: as §2
Target sequence in this assay (Q16620 whole entry, the tested form may be a part): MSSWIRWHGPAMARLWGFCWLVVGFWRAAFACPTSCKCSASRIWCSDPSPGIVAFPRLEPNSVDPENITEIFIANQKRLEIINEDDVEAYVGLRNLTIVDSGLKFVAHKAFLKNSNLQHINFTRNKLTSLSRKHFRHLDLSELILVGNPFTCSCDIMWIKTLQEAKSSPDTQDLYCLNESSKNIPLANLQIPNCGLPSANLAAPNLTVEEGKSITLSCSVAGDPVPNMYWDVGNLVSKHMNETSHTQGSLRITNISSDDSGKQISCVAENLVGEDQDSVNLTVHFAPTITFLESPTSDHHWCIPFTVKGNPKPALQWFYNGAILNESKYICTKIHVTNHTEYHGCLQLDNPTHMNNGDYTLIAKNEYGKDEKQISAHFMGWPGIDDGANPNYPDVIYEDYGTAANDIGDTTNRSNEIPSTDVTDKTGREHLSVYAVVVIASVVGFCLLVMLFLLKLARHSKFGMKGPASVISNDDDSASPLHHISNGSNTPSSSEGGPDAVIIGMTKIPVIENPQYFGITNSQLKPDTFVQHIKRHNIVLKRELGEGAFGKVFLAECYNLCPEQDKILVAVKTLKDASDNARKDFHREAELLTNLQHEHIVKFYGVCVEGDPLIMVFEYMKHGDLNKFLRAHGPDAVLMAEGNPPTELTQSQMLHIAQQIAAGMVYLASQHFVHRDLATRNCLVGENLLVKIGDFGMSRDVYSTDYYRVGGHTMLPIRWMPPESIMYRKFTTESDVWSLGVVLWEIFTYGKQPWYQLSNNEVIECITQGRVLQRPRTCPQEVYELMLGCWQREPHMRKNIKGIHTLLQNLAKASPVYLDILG

[7] = Inhibition of LMNA fused TRKA F589L mutant (unknown origin) transfected in mouse BaF3 cells assessed as reduction in phosphorylation at Y490 residue after 2 hrs by Western blot analysis; settings: Homo sapiens, BaF3, 2 h
[8] = Apparent volume of distribution in Sprague-Dawley rat at 10 mg/kg, po; format: ADME, organism-based; settings: in vivo
BaF3 [9] = test: Antitumor activity against mouse BAF3 cells harboring LMNA fused TRKA-G667S mutant allografted in nude mouse assessed as tumor growth inhibition at 80 mg/kg, po administered twice daily for 10 days relative to control; format: functional; settings: 240 h, time 10 day, read-out: TGI
Method in brief: (§3)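 Nu/nu mice given 1 million BaF3 cells (TEL-TRKA, TEL-TRKB, TEL-TRKC, LMNA-TRKA-F589L or LMNA-TRKA-G667S) in DMEM, 1:1 with matrigel, injected subcutaneously into the right flank; oral gavage began at 200–400 mm³, 5 mice per group, compound in 0.5% methylcellulose/0.4% Tween 80 in ddH₂O, 10 days; tumor volume [(W²×L)/2] and body weight recorded daily; TGI versus vehicle.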

[10] = Antiproliferative activity against human KM-12-LUC cells harboring […] fused TRKA assessed as growth inhibition after 72 hrs by CCK8 assay; format: functional; settings: KM12-Luc
Method in brief: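 KM-12-LUC cells seeded at 3 × 10⁴ cells/mL, incubated overnight at 37 °C, 5% CO₂, then medium replaced with fresh medium containing a range of compound concentrations for 72 h; viability read by CCK-8 absorbance at 450 nm, normalized to DMSO control, GI₅₀ from curve fitting.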

[11] = Cmax in Sprague-Dawley rat at 10 mg/kg, po; format: ADME, organism-based; parameters: route oral, dose 10 mg/kg; settings: in vivo
[12] = Half life in Sprague-Dawley rat at 10 mg/kg, po; format: ADME, organism-based; settings: in vivo
[13] = AUC (0 to t) in Sprague-Dawley rat at 10 mg/kg, po; format: ADME, organism-based; parameters: dose 10 mg/kg; settings: in vivo
Method in brief: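 Intravenous and oral arms were run in parallel in each species (mice, Sprague Dawley rats, beagle dogs). Exposure is reported as AUC0-t in ng/mL·h.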

[14] = Toxicity in mouse xenografted with mouse BAF3 cells harboring TEL fused TRKA assessed as effect on body weight at 40 to 80 mg/kg, po administered once daily for 10 days; format: organism-based; settings: in vivo, 240 h, dose 40-80 mg/kg/day, time 10 day
Method in brief: (§4)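 nu/nu mice were given subcutaneous right-flank implants in 1:1 DMEM/matrigel: 1 million BaF3 fusion cells or 5 million KM-12-LUC cells. Oral gavage started at 150–200 mm3 (xenograft) or 200–400 mm3 (allograft). Dosing used 40 or 80 mg/kg in HKI vehicle (0.5% methylcellulose/0.4% Tween 80 in ddH2O), with 5 mice per group. Body weight was recorded daily and behaviour observed.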

[15] = Apparent clearance in Beagle dog at 1 mg/kg, iv; format: ADME, organism-based, Canis lupus familiaris; settings: in vivo
[16] = Oral bioavailability in Sprague-Dawley rat at 10 mg/kg; format: ADME, organism-based; settings: in vivo; method in brief: as §1
[17] = target: T2, BDNF/NT-3 growth factors receptor; test: Inhibition of TEL fused TRKB (unknown origin) transfected in mouse BAF3 cells assessed as growth inhibition after 72 hrs by CCK8 assay; format: cell-based
Method in brief: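 TEL-fusion isogenic BaF3 lines were built in-house and grown in RPMI 1640 with 10% FBS and 1% penicillin/streptomycin at 37 °C under 5% CO2. Cells were spun down before use.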
Target sequence in this assay (Q16620 32-822 limits assumed): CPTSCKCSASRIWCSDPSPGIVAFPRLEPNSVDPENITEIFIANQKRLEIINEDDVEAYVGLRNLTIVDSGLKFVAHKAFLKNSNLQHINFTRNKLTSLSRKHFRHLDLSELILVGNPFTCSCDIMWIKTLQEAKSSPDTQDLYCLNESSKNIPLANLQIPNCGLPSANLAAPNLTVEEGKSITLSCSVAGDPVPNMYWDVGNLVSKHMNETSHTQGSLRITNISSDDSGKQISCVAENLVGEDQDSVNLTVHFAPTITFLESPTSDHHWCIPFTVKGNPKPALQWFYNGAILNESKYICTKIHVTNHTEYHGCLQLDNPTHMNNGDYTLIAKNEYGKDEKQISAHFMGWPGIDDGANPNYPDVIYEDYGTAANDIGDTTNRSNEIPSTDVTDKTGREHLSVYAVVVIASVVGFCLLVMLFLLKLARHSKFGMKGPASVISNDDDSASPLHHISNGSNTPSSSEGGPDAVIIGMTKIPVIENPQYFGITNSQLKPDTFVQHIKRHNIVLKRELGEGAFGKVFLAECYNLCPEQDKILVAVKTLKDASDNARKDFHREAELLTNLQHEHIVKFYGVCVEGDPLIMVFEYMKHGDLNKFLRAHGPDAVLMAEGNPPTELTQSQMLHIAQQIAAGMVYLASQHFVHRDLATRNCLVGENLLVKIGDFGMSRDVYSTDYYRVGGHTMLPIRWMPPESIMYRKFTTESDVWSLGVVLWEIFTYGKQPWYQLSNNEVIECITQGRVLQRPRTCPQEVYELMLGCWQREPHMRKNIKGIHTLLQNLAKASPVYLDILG

[18] = Toxicity in mouse xenografted with mouse BAF3 cells harboring TEL fused TRKC assessed as effect on body weight at 40 to 80 mg/kg, po administered once daily for 10 days; format: organism-based; settings: in vivo, 240 h, dose 40-80 mg/kg/day, time 10 day; method in brief: as §4
[19] = Oral bioavailability in mouse at 10 mg/kg; format: ADME, organism-based; settings: in vivo; method in brief: as §1
[20] = Half life in mouse at 1 mg/kg, iv; format: ADME, organism-based; settings: in vivo
[21] = Apparent volume of distribution in Beagle dog at 5 mg/kg, po; format: ADME, organism-based, Canis lupus familiaris; settings: in vivo
[22] = Cmax in mouse at 10 mg/kg, po; format: ADME, organism-based; parameters: route oral, dose 10 mg/kg; settings: in vivo
BaF3 [23] = test: Antitumor activity against mouse BAF3 cells harboring TEL fused TRKB allografted in nude mouse assessed as tumor growth inhibition at 40 mg/kg, po administered once daily for 10 days relative to control; format: functional; settings: 240 h, time 10 day, read-out: TGI; method in brief: as §3
BaF3 [24] = test: Antitumor activity against mouse BAF3 cells harboring TEL fused TRKA allografted in nude mouse assessed as tumor growth inhibition administered orally once daily for 10 days; format: functional, cell-based; settings: dose 40-80 mg/kg/day, time 10.0 day; method in brief: as §3
[25] = target: T1, High affinity nerve growth factor receptor; test: Inhibition of TEL fused wild type TRKA (unknown origin) transfected in mouse BaF3 cells assessed as reduction in phosphorylation at Y490 residue after 2 hrs by Western blot analysis; format: cell-based
Method in brief: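 Isogenic BaF3 lines, made in-house, grown in RPMI 1640 with 10% FBS and 1% penicillin/streptomycin at 37 °C under 5% CO2. Serially diluted compound added for 2 h. Cells collected and lysed, and lysates analysed by western blotting for phospho-TRK. EC50 derived from the blots.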
Target sequence in this assay (P04629 whole entry, the tested form may be a part): as the sequence (P04629 whole entry, the tested form may be a part) above

[26] = Apparent clearance in mouse at 10 mg/kg, po; format: ADME, organism-based; settings: in vivo, read-out: CLz/F (converted)
[27] = Apparent clearance in Sprague-Dawley rat at 1 mg/kg, iv; format: ADME, organism-based; settings: in vivo
[28] = Tmax in mouse at 1 mg/kg, iv; format: ADME, organism-based; settings: in vivo; method in brief: as §1
[29] = Tmax in Sprague-Dawley rat at 1 mg/kg, iv; format: ADME, organism-based; settings: in vivo; method in brief: as §1
BaF3 [30] = test: Antitumor activity against mouse BAF3 cells harboring TEL fused TRKA allografted in nude mouse assessed as tumor growth inhibition at 40 mg/kg, po administered once daily for 10 days relative to control; format: functional; settings: 240 h, time 10 day, read-out: TGI; method in brief: as §3

**Q.** With Cc1nc(NC(=O)CN2CCN(C)CC2)sc1-c1ccc2c(/C=C/c3ccccn3)n[nH]c2c1 as the compound, how does the Tmax [1] read?
**A.** The Tmax was 4.8 min.

**Q.** What about the IC50 [2] of the same compound?
**A.** Its IC50 is 2.17 µM.

**Q.** And the GI50 at 72 h [3]?
**A.** The GI50 at 72 h was 1.4 µM.

**Q.** What about the EC50 [4] of the same compound?
**A.** The EC50 was under 0.03 µM.

**Q.** What about the GI50 [5] of the same compound?
**A.** The GI50 was 0.0085 µM.

**Q.** What about the IC50 [6] of the same compound?
**A.** The IC50 was 0.00071 µM.

**Q.** And the EC50 [7]?
**A.** Its EC50 is 0.021 µM.

**Q.** What about the Vz [8] of the same compound?
**A.** The Vz was 37.364 L/kg.

**Q.** And the inhibition in vivo at 80 mg/kg (BaF3 [9])?
**A.** The inhibition in vivo at 80 mg/kg was 89.1%.

**Q.** What about the GI50 [10] of the same compound?
**A.** Its GI50 is 0.002 µM.

**Q.** And the Cmax [11]?
**A.** The Cmax was 139 ng/mL.

**Q.** What about the t1/2 [12] of the same compound?
**A.** The t1/2 was 150 min.

**Q.** And the AUC(0-t) [13]?
**A.** The AUC(0-t) was 952 ng·h/mL.

**Q.** What about the Activity [14] of the same compound?
**A.** Its Activity is “Non-Toxic”.

**Q.** What about the CLz/F [15] of the same compound?
**A.** The CLz/F was 47.68 mL/min/kg.

**Q.** And the bioavailability [16]?
**A.** Its bioavailability is 26%.

**Q.** What about the GI50 [17] of the same compound?
**A.** The GI50 was 0.0082 µM.

**Q.** And the Activity [18]?
**A.** Its Activity is “Non-Toxic”.

**Q.** What about the bioavailability [19] of the same compound?
**A.** The bioavailability was 20%.

**Q.** And the t1/2 [20]?
**A.** Its t1/2 is 156 min.

**Q.** And the Vz [21]?
**A.** Its Vz is 149.26 L/kg.

**Q.** And the Cmax [22]?
**A.** The Cmax was 258 ng/mL.

**Q.** And the inhibition in vivo at 40 mg/kg/day (BaF3 [23])?
**A.** The inhibition in vivo at 40 mg/kg/day was 83.1%.

**Q.** And the Activity (BaF3 [24])?
**A.** Its Activity is “Dose-dependent effect”.

**Q.** And the EC50 [25]?
**A.** The EC50 was 0.026 µM.

**Q.** And the CL/F [26]?
**A.** The CL/F was 108 mL/min/kg.

**Q.** What about the CLz/F [27] of the same compound?
**A.** The CLz/F was 41.35 mL/min/kg.

**Q.** And the Tmax [28]?
**A.** The Tmax was 1.98 min.

**Q.** What about the Tmax [29] of the same compound?
**A.** The Tmax was 1.8 min.

**Q.** What about the inhibition in vivo at 40 mg/kg/day (BaF3 [30]) of the same compound?
**A.** The inhibition in vivo at 40 mg/kg/day was 52.2%.
